# Experimental data published in ChEMBL document CHEMBL1132342, “Novel hypotensive agents from Verbesina caracasana. 6. Synthesis and pharmacology of caracasandiamide” (1999).
# Experiments:
# Rattus norvegicus [1] = assay: Change in systolic blood pressure after iv administration of 1600 ug/Kg in the presence of noradrenaline (agonist) in anesthetized rats; type: functional, Artery
# Rattus norvegicus [2] = assay: Change in systolic blood pressure after iv administration of 400 ug/Kg compound (treatment with hexamethonium (5 mg/Kg, iv)in anesthetized rats; type: functional, Artery
# Summary of the method: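 Urethane-anesthetized male Wistar rats, 6 per group, received iv doses of 200-1600 µg/kg (ratio 2.0) given alone or under a pretreatment. Pretreatments were continuous iv papaverine infusion (1 mg/kg/min), reserpine 5 mg/kg/day ip for 2 days, or hexamethonium 5 mg/kg iv. Peak changes in femoral arterial BP and HR were recorded; values are mean ± SE.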
# Rattus norvegicus [3] = assay: Change in systolic blood pressure after iv administration of 400 ug/Kg in anesthetized rats; type: functional, Artery
# Summary of the method: (§1)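 Urethane-anesthetized (10% w/v, […] ip in saline) adult male Wistar rats, trachea cannulated, breathing spontaneously, 37 °C. Femoral artery catheter for blood pressure, femoral vein for dosing. Sequential iv doses 50–3200 µg/kg (ratio 2.0) in saline, each given after parameters returned to baseline. Peak changes recorded; means ± SE, n = 12 (n = 7 at 3200 µg/kg).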
# Rattus norvegicus [4] = assay: Change in systolic blood pressure after iv administration of 50 ug/Kg in anesthetized rats; type: functional, Artery; summary of the method: as §1
# Rattus norvegicus [5] = assay: Change in diastolic blood pressure after iv administration of 1600 ug/Kg in the presence of acetylcholine (agonist) in anesthetized rats; type: functional, Artery
# Summary of the method: (§2)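 Urethane-anesthetized male Wistar rats (16 rats, two equal groups) received 400 or 1600 µg/kg compound iv. Cardiovascular responses to iv agonist boluses (noradrenaline 1 µg/kg, acetylcholine 2.50 µg/kg, adrenaline, isoprenaline) were measured before and after compound dosing. Peak responses are given as mean ± SE; p < 0.05 versus control mean.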
# Rattus norvegicus [6] = assay: Change in diastolic blood pressure after iv administration of 1600 ug/Kg in the presence of noradrenaline (agonist) in anesthetized rats; type: functional, Artery; summary of the method: as §2
# Rattus norvegicus [7] = assay: Change in diastolic blood pressure after iv administration of 4.12 uM/kg in anesthetized rats; type: functional, Artery
# Rattus norvegicus [8] = assay: Change in diastolic blood pressure after iv administration of 400 ug/Kg in the presence of acetylcholine (agonist) in anesthetized rats; type: functional, Artery; summary of the method: as §2
# Rattus norvegicus [9] = assay: Change in diastolic blood pressure after iv administration of 400 ug/Kg in the presence of noradrenaline (agonist) in anesthetized rats; type: functional, Artery; summary of the method: as §2
# Rattus norvegicus [10] = assay: Change in diastolic blood pressure after iv administration of 50 ug/Kg in anesthetized rats; type: functional, Artery
# Summary of the method: (§3)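 Adult male Wistar rats under ip ethylurethane (10% w/v in saline, 1 mL/kg) with tracheal cannula and spontaneous breathing, kept at 37 °C. Arterial BP was recorded by femoral artery catheter; compound in saline (50 µL) was given via femoral vein at 50–3200 µg/kg, ratio 2.0. Peak change is given as mean ± SE, n = 12 (n = 7 at 3200 µg/kg).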
# Rattus norvegicus [11] = assay: Change in diastolic blood pressure after iv administration of 800 ug/Kg compound (treatment with papaverine(1 mg/Kg/min, iv)in anesthetized rats; type: functional, Artery
# Summary of the method: (§4)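 In anesthetized male Wistar rats, responses to iv compound (200–1600 µg/kg, ratio 2.0) were measured alone and under three pretreatments: continuous iv papaverine infusion (1 mg/kg/min), ip reserpine (5 mg/kg/day for 2 days), or iv hexamethonium (5 mg/kg). Peak changes are given as mean ± SE, n = 6 per group; p < 0.05 versus control.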
# Rattus norvegicus [12] = assay: Change in systolic blood pressure after iv administration of 100 ug/Kg in anesthetized rats; type: functional, Artery
# Summary of the method: (§5)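 Male Wistar rats (299 ± 3 g) were anesthetized with ethylurethane ip, tracheally cannulated and breathing spontaneously, at 37 °C, and stabilized for 60 min. Doses of 50-3200 µg/kg (ratio 2.0) in saline were injected by femoral vein, 50 µL each. Recordings: femoral arterial BP, electromagnetic abdominal-aortic flow, SV from integrated pulsatile flow, polygraphic RF. Peak changes, mean ± SE, n = 12 (n = 7 at 3200).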
# Rattus norvegicus [13] = assay: Change in systolic blood pressure after iv administration of 1600 ug/Kg in the presence of acetylcholine (agonist) in anesthetized rats; type: functional, Artery
# Rattus norvegicus [14] = assay: Change in diastolic blood pressure after iv administration of 1600 ug/Kg compound (treatment with papaverine(1 mg/Kg/min, iv)in anesthetized rats; type: functional, Artery; summary of the method: as §4
# Rattus norvegicus [15] = assay: Change in heart rate after iv administration of 100 ug/Kg in anesthetized rats; type: functional; summary of the method: as §3
# Rattus norvegicus [16] = assay: Change in heart rate after iv administration of 1600 ug/Kg in the presence of acetylcholine (agonist) in anesthetized rats; type: functional; summary of the method: as §2
# Rattus norvegicus [17] = assay: Change in heart rate after iv administration of 200 ug/Kg in anesthetized rats; type: functional; summary of the method: as §3
# Rattus norvegicus [18] = assay: Change in heart rate after iv administration of 400 ug/Kg in anesthetized rats; type: functional; summary of the method: as §3
# Rattus norvegicus [19] = assay: Change in mean aortic flow after iv administration of 1600 ug/Kg in anesthetized rats; type: functional; summary of the method: as §5
# Rattus norvegicus [20] = assay: Maximum rate of rise of the left ventricular isovolumetric pressure was measured after iv administration of 1600 ug/Kg compound (treatment with papaverine(1 mg/Kg/min, iv)in anesthetized rats; type: functional, Heart left ventricle
# Summary of the method: (§6)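 Anesthetized rats, n = 6 per group, received iv doses of 200–1600 µg/kg (ratio 2.0) either alone (control) or under pretreatment: continuous iv papaverine infusion 1 mg/kg/min, reserpine 5 mg/kg/day ip for 2 days, or hexamethonium 5 mg/kg iv. Peak changes in BP, heart rate and dP/dt recorded; means ± SE, p < 0.05 versus control.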
# Rattus norvegicus [21] = assay: Maximum rate of rise of the left ventricular isovolumetric pressure was measured after iv administration of 1600 ug/Kg in anesthetized rats; type: functional, Heart left ventricle; summary of the method: as §1
# Rattus norvegicus [22] = assay: Maximum rate of rise of the left ventricular isovolumetric pressure after iv administration of 1600 ug/Kg compound (treatment with reserpine(5 mg/kg/day for 2 days, ip)in anesthetized rats; type: functional, Heart left ventricle; summary of the method: as §6
# Rattus norvegicus [23] = assay: Maximum rate of rise of the left ventricular isovolumetric pressure was measured after iv administration of 400 ug/Kg in the presence of adrenaline (agonist) in anesthetized rats; type: functional, Heart left ventricle
# Summary of the method: (§7)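 Anesthetized male Wistar rats, two groups of 8, received 400 or 1600 µg/kg iv. Before and after this dose, iv agonist challenges were given: noradrenaline 1 µg/kg, adrenaline, acetylcholine 2.50 µg/kg, or isoprenaline. Systolic/diastolic BP, heart rate and dP/dt responses were recorded before (control) and after dosing; significance was set at p < 0.05 versus control.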
# Rattus norvegicus [24] = assay: Maximum rate of rise of the left ventricular isovolumetric pressure was measured after iv administration of 4.12 uM/Kg in anesthetized rats; type: functional, Heart left ventricle
# Rattus norvegicus [25] = assay: Maximum rate of rise of the left ventricular isovolumetric pressure was measured after iv administration of 1600 ug/Kg in the presence of isoprenaline (agonist) in anesthetized rats; type: functional, Heart left ventricle; summary of the method: as §7
# Rattus norvegicus [26] = assay: Change in stroke volume after iv administration of 100 ug/Kg in anesthetized rats; type: functional; summary of the method: as §5
smiles,measurement,setting,value
COc1ccc(C2C(c3ccc(OC)c(OC)c3)[C@H](C(=O)NCCCC/N=C(\N)NCC=C(C)C)[C@@H]2C(=O)NCCCC/N=C(\N)NCC=C(C)C)cc1OC (stereo partly specified) [CARACASANDIAMIDE],BP,Rattus norvegicus [1],24 mmHg
same,BP,Rattus norvegicus [2],-41 mmHg
same,BP,Rattus norvegicus [3],-20 mmHg
same,Change in BP,Rattus norvegicus [3],-19%
same,BP,Rattus norvegicus [4],17 mmHg
same,Change in BP,Rattus norvegicus [4],16%
same,BP,Rattus norvegicus [5],-54 mmHg
same,BP,Rattus norvegicus [6],10 mmHg
same,BP,Rattus norvegicus [7],-47 mmHg
same,BP,Rattus norvegicus [8],-45 mmHg
same,BP,Rattus norvegicus [9],15 mmHg
same,BP,Rattus norvegicus [10],10 mmHg
same,Change in BP,Rattus norvegicus [10],13%
same,BP,Rattus norvegicus [11],-16 mmHg
same,BP,Rattus norvegicus [12],12 mmHg
same,Change in BP,Rattus norvegicus [12],12%
same,BP,Rattus norvegicus [13],-38 mmHg
same,BP,Rattus norvegicus [14],-29 mmHg
same,Change in heart rate,Rattus norvegicus [15],-3%
same,Heart rate,Rattus norvegicus [15],-10 beats min-1
same,Heart rate,Rattus norvegicus [16],-34 beats min-1
same,Change in heart rate,Rattus norvegicus [17],-4%
same,Heart rate,Rattus norvegicus [17],-13 beats min-1
same,Change in heart rate,Rattus norvegicus [18],-4%
same,Heart rate,Rattus norvegicus [18],-16 beats min-1
same,Change in mean aortic flow,Rattus norvegicus [19],-49%
same,Mean aortic flow,Rattus norvegicus [19],-36 mL/min
same,dP/dt,Rattus norvegicus [20],3321 mmHg s-1
same,Change in dP/dt,Rattus norvegicus [21],60%
same,dP/dt,Rattus norvegicus [21],3676 mmHg s-1
same,dP/dt,Rattus norvegicus [22],1238 mmHg s-1
same,dP/dt,Rattus norvegicus [23],6848 mmHg s-1
same,dP/dt,Rattus norvegicus [24],3991 mmHg s-1
same,dP/dt,Rattus norvegicus [25],14552 mmHg s-1
same,Change in stroke volume,Rattus norvegicus [26],10%
same,Stroke volume,Rattus norvegicus [26],20 µL
